Assay results reported in ChEMBL document CHEMBL1817567, “Design of benzimidazole- and benzoxazole-2-thione derivatives as inhibitors of bacterial hyaluronan lyase” (Eur J Med Chem, 2011).
Converted amounts (≈) assume the structure as drawn. The source made the active and inactive calls. No cut-off for these calls is given here.

What was measured:
[1] = biological target: T1, Hyaluronidase (Bos taurus) (UniProt Q8SQG8+Q5E985); assay: Inhibition of bovine testes hyaluronidase at 130 uM after 30 mins at pH 5 by turbidimetric analysis; format: protein assay
[2] = biological target: T1, Hyaluronidase (Bos taurus); assay: Inhibition of bovine testes hyaluronidase at 380 uM after 30 mins at pH 5 by turbidimetric analysis; format: protein assay
[3] = biological target: T1, Hyaluronidase (Bos taurus); assay: Inhibition of bovine testes hyaluronidase at 80 uM after 30 mins at pH 5 by turbidimetric analysis; format: protein assay
[4] = biological target: T1, Hyaluronidase (Bos taurus); assay: Inhibition of bovine testes hyaluronidase at 2000 uM after 30 mins at pH 5 by turbidimetric analysis; format: protein assay
[5] = biological target: T1, Hyaluronidase (Bos taurus); assay: Inhibition of bovine testes hyaluronidase at 3800 uM after 30 mins at pH 5 by turbidimetric analysis; format: protein assay
[6] = biological target: T1, Hyaluronidase (Bos taurus); assay: Inhibition of bovine testes hyaluronidase at 190 uM after 30 mins at pH 5 by turbidimetric analysis; format: protein assay
[7] = biological target: T1, Hyaluronidase (Bos taurus); assay: Inhibition of bovine testes hyaluronidase at 100 uM after 30 mins at pH 5 by turbidimetric analysis; format: protein assay
[8] = biological target: T1, Hyaluronidase (Bos taurus); assay: Inhibition of bovine testes hyaluronidase at 170 uM after 30 mins at pH 5 by turbidimetric analysis; format: protein assay
Streptococcus agalactiae [9] = assay: Inhibition of Streptococcus agalactiae 4755 hyaluronidase at 3800 uM after 30 mins at pH 5.0 by turbidimetric analysis
Outline: (§1)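 SagHyal4755 (2.9 ng) with BSA and hyaluronan (2 mg/ml stock) in citrate–phosphate/NaCl buffer pH 5.0, 3.8% DMSO final, 30 min at 37 °C. Stopped by alkaline 2.5% CTAB, then 20 min at 25 °C. Residual-substrate turbidity read at 600 nm; no-inhibitor sample = 100%, no-enzyme sample = 0% activity. Enzyme-free compound controls were run.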

[10] = biological target: T1, Hyaluronidase (Bos taurus); assay: Inhibition of bovine testes hyaluronidase at 49 uM after 30 mins at pH 5 by turbidimetric analysis; format: protein assay
[11] = biological target: T1, Hyaluronidase (Bos taurus); assay: Inhibition of bovine testes hyaluronidase at 63 uM after 30 mins at pH 5 by turbidimetric analysis; format: protein assay
[12] = biological target: T1, Hyaluronidase (Bos taurus); assay: Inhibition of bovine testes hyaluronidase at 200 uM after 30 mins at pH 5 by turbidimetric analysis; format: protein assay
[13] = biological target: T1, Hyaluronidase (Bos taurus); assay: Inhibition of bovine testes hyaluronidase at 150 uM after 30 mins at pH 5 by turbidimetric analysis; format: protein assay
[14] = biological target: T1, Hyaluronidase (Bos taurus); assay: Inhibition of bovine testes hyaluronidase at 460 uM after 30 mins at pH 5 by turbidimetric analysis; format: protein assay
[15] = biological target: T1, Hyaluronidase (Bos taurus); assay: Inhibition of bovine testes hyaluronidase at 400 uM after 30 mins at pH 5 by turbidimetric analysis; format: protein assay
[16] = Aqueous solubility of the compound in water; format: physicochemical
Outline: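 Turbidity at 600 nm of test compound in DMSO added to citrate–phosphate buffer (pH 5 and pH 7.4), water and BSA (0.2 mg/ml stock), at various concentrations, read against a water reference. Enzyme testing used only concentrations showing no turbidity.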

[17] = Inhibition of Streptococcus agalactiae 4755 hyaluronidase at pH 7.4 after 3 hrs by turbidimetric analysis
Outline: (§2)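 Same turbidimetric hyaluronan-lyase assay at pH 7.4 (citrate–phosphate/NaCl): SagHyal4755 2.9 ng, hyaluronan (2 mg/ml stock), BSA, 3.8% DMSO final, 3 h at 37 °C. CTAB (2.5%, in 0.5 M NaOH) precipitation, 20 min at 25 °C, A600. Activity scaled between no-inhibitor and no-enzyme samples.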

[18] = biological target: T1, Hyaluronidase (Bos taurus); assay: Inhibition of bovine testes hyaluronidase at 4200 uM after 30 mins at pH 5 by turbidimetric analysis; format: protein assay
[19] = biological target: T1, Hyaluronidase (Bos taurus); assay: Inhibition of bovine testes hyaluronidase at 180 uM after 30 mins at pH 5 by turbidimetric analysis; format: protein assay
Streptococcus agalactiae [20] = assay: Inhibition of Streptococcus agalactiae 4755 hyaluronidase at 170 uM after 30 mins at pH 5.0 by turbidimetric analysis; outline: as §1
Streptococcus agalactiae [21] = assay: Inhibition of Streptococcus agalactiae 4755 hyaluronidase at 49 uM after 30 mins at pH 5.0 by turbidimetric analysis; outline: as §1
Streptococcus agalactiae [22] = assay: Inhibition of Streptococcus agalactiae 4755 hyaluronidase at 400 uM after 30 mins at pH 5.0 by turbidimetric analysis; outline: as §1
Streptococcus agalactiae [23] = assay: Inhibition of Streptococcus agalactiae 4755 hyaluronidase at 200 uM after 30 mins at pH 5.0 by turbidimetric analysis; outline: as §1
Streptococcus agalactiae [24] = assay: Inhibition of Streptococcus agalactiae 4755 hyaluronidase at 200 uM after 3 hrs at pH 7.4 by turbidimetric analysis; outline: as §2
Streptococcus agalactiae [25] = assay: Inhibition of Streptococcus agalactiae 4755 hyaluronidase at 380 uM after 30 mins at pH 5.0 by turbidimetric analysis; outline: as §1
Streptococcus agalactiae [26] = assay: Inhibition of Streptococcus agalactiae 4755 hyaluronidase at 460 uM after 30 mins at pH 5.0 by turbidimetric analysis; outline: as §1
Streptococcus agalactiae [27] = assay: Inhibition of Streptococcus agalactiae 4755 hyaluronidase at 100 uM after 30 mins at pH 5.0 by turbidimetric analysis; outline: as §1
Streptococcus agalactiae [28] = assay: Inhibition of Streptococcus agalactiae 4755 hyaluronidase at 180 uM after 30 mins at pH 5.0 by turbidimetric analysis; outline: as §1
Streptococcus agalactiae [29] = assay: Inhibition of Streptococcus agalactiae 4755 hyaluronidase at 190 uM after 30 mins at pH 5.0 by turbidimetric analysis; outline: as §1

inhibition [1] | inhibition [2] | inhibition [3] | inhibition [4] | inhibition [5] | inhibition [6] | inhibition [7] | inhibition [8] | inhibition [10] | inhibition [11] | inhibition [12] | inhibition [13] | inhibition [14] | inhibition [15] | solubility [16] [µM] | IC50 [17] [µM] | inhibition [18] | inhibition [19] | SMILES | other results
inactive | inactive | inactive | inactive | inactive | inactive | inactive | inactive | inactive | inactive | inactive | inactive | inactive | inactive | 49 (≈ 14.2 µg/mL) | 12 | inactive | inactive | CCCCCC(=O)n1c(=S)n(C(C)=O)c2ccccc21 | inhibition (Streptococcus agalactiae [21]): 50%
inactive | inactive | inactive | inactive | inactive | inactive | inactive | inactive | inactive | inactive | inactive | inactive | inactive | inactive | 400 (≈ 116 µg/mL) | 70 | inactive | inactive | O=C(c1cccc(Cl)c1)n1c(=S)[nH]c2ccccc21 | inhibition (Streptococcus agalactiae [22]): 16%
inactive | inactive | inactive | inactive | inactive | inactive | inactive | inactive | inactive | inactive | inactive | inactive | inactive | inactive | 200 (≈ 68.3 µg/mL) | 21 | inactive | inactive | COC(=O)c1ccc2oc(=S)n(C(=O)CCc3ccccc3)c2c1 | inhibition (Streptococcus agalactiae [23]): 56%
inactive | inactive | inactive | inactive | inactive | inactive | inactive | inactive | inactive | inactive | inactive | inactive | inactive | inactive | 460 (≈ 88.4 µg/mL) | 17 | inactive | inactive | CC(=O)n1c(=S)[nH]c2ccccc21 | inhibition (Streptococcus agalactiae [26]): 20%
inactive | inactive | inactive | inactive | inactive | inactive | inactive | inactive | inactive | inactive | inactive | inactive | inactive | inactive | 100 (≈ 28.2 µg/mL) | 29 | inactive | inactive | O=C(CCc1ccccc1)n1c(=S)[nH]c2ccccc21 | inhibition (Streptococcus agalactiae [27]): 5%
inactive | inactive | inactive | inactive | inactive | inactive | inactive | inactive | inactive | inactive | inactive | inactive | inactive | inactive | 190 (≈ 41.9 µg/mL) | 20 | inactive | inactive | CCCC(=O)n1c(=S)[nH]c2ccccc21 | inhibition (Streptococcus agalactiae [29]): 7%

More lines, now with the values behind:

SMILES | inhibition [1] | inhibition [2] | inhibition [3] | inhibition [4] | inhibition [5] | inhibition [6] | inhibition [7] | inhibition [8] | inhibition [10] | inhibition [11] | inhibition [12] | inhibition [13] | inhibition [14] | inhibition [15] | solubility [16] [µM] | IC50 [17] [µM] | inhibition [18] | inhibition [19] | other results
Sc1nc2ccccc2o1 | inactive | inactive | inactive | inactive | inactive | inactive | inactive | inactive | inactive | inactive | inactive | inactive | inactive | inactive | 3800 (≈ 575 µg/mL) | 2540 | inactive | inactive | inhibition (Streptococcus agalactiae [9]): 42%
CCCCCC(=O)n1c(=S)[nH]c2ccccc21 | inactive | inactive | inactive | inactive | inactive | inactive | inactive | inactive | inactive | inactive | inactive | inactive | inactive | inactive | 170 (≈ 42.2 µg/mL) | 16 | inactive | inactive | inhibition (Streptococcus agalactiae [20]): 14%
CC(=O)n1c(=O)n(C(C)=O)c2ccccc21 | inactive | inactive | inactive | inactive | inactive | inactive | inactive | inactive | inactive | inactive | inactive | inactive | inactive | inactive | 200 (≈ 43.6 µg/mL) |  | inactive | inactive | inhibition (Streptococcus agalactiae [23]): inactive; inhibition (Streptococcus agalactiae [24]): 10%
CCn1c(=S)n(C(C)=O)c2ccccc21 | inactive | inactive | inactive | inactive | inactive | inactive | inactive | inactive | inactive | inactive | inactive | inactive | inactive | inactive | 380 (≈ 83.7 µg/mL) | 19 | inactive | inactive | inhibition (Streptococcus agalactiae [25]): 10%
CCC(=O)n1c(=S)[nH]c2ccccc21 | inactive | inactive | inactive | inactive | inactive | inactive | inactive | inactive | inactive | inactive | inactive | inactive | inactive | inactive | 180 (≈ 37.1 µg/mL) | 26 | inactive | inactive | inhibition (Streptococcus agalactiae [28]): 4%
